Measurements: ChEMBL document CHEMBL1134437, “Synthesis and biological evaluation of novel pyrazoles and indazoles as activators of the nitric oxide receptor, soluble guanylate cyclase” (J Med Chem, 2001)

Tests used:
[1] = (§1) Bovine sGC stimulation measured as relative enzyme activity (percentage of DEA/NO response for the compound to compound 3); assay type: functional
Outline: (§2)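 Baculovirus-expressed bovine sGC from Sf21 cells, partially purified on Mono-Q. Compound at 1 µM single concentration in Tris buffer pH 7.4 with 5 mM MgCl2, IBMX and GTP; sGC submaximally stimulated with 300 nM DEA/NO, 10 min at room temperature. cGMP by competitive enzyme immunoassay, duplicate, at least n = 2; expressed as % of DEA/NO response, then ratio to benzydamine.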

Homo sapiens [2] = organism: Homo sapiens; assay: Percent inhibition of collagen-induced platelet aggregation at 100 uM concentration; assay type: functional
Homo sapiens [3] = organism: Homo sapiens; assay: Concentration required to inhibit collagen-induced platelet aggregation by 50%; assay type: functional
Outline: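 Washed human platelets, prepared from citrated blood with PGI2 and normalized to 250 000 cells/µL in calcium-free Tyrode's buffer pH 7.4. Compound (DMSO ≤0.1% final) added 1 min before an EC50 dose of collagen. Light-transmittance aggregometry at 37 °C, response read 3 min after collagen and normalized to collagen control. IC50 from dose-response curves, mean ± SEM, at least 2 experiments.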

[4] = (§3) Compound was evaluated for pharmacokinetic parameter was determined after oral dosing of 2 mg/kg in rat; assay type: ADME, organism-based; parameters: dose 2 mg/kg, route oral; details: in vivo
Outline: (§4)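 Male Sprague-Dawley rats, cassette-dosed at 2 mg/kg in PBS orally (iv arm also run). Serum extracted into diethyl ether and analysed by reversed-phase C18 HPLC.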

Rattus norvegicus [5] = assay: as §3; assay type: ADME, organism-based; parameters: dose 2 mg/kg, route oral; details: in vivo; outline: as §4
[6] = Bioavailability in rat after (dose 2 mg/kg p.o.); assay type: ADME, organism-based; details: in vivo, po; outline: as §4
[7] = Activation of bovine sGC Enzyme (soluble Guanylate Cyclase) in Sf21 cells infected with baculo virus in the presence of 30 nM of PAPA/NO; assay type: cell-based
Outline: (§5)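 Bovine sGC expressed in Sf21 cells (baculovirus, 2.5 µg/mL hemin, 27 °C, 48 h), partially purified by Mono-Q anion exchange. Reaction in Tris buffer pH 7.4 with 5 mM MgCl2, 120 µg/mL enzyme, IBMX and GTP, stimulated by 30 nM PAPA/NO, room temperature, 10 min. cGMP read by competitive enzyme immunoassay. EC50 from nonlinear regression, mean ± SEM of at least 3 independent experiments.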

[8] = Cmax was determined after oral dosing of 5 mg/kg in rat; assay type: ADME, organism-based; parameters: dose 5 mg/kg, route oral; details: in vivo
Outline: (§6)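 Male Sprague-Dawley rats given 5 mg/kg in PBS orally (iv arm also run). Blood taken predose and at 0.5, 1, 2, 3, 4, 6, 10 and 24 h after oral dosing. Serum extracted into diethyl ether and analysed by reversed-phase C18 HPLC.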

Rattus norvegicus [9] = assay: Area under curve (AUC) was determined after oral dosing of 5 mg/kg in rat; assay type: ADME, organism-based; parameters: dose 5 mg/kg, route oral; details: in vivo; outline: as §6
[10] = Bioavailability in rat after (dose 5 mg/kg p.o.); assay type: ADME, organism-based; details: in vivo, po; outline: as §6
[11] = Activation of sGC Enzyme (soluble Guanylate Cyclase) in Sf21 cells infected with baculo virus in the presence of 30 nM of PAPA/NO; assay type: functional, cell-based; outline: as §5
Homo sapiens [12] = organism: Homo sapiens; assay: Percent inhibition of collagen-induced platelet aggregation at 50 uM concentration; assay type: functional
[13] = as §1; outline: as §2
Homo sapiens [14] = organism: Homo sapiens; assay: Percent inhibition of collagen-induced platelet aggregation by 50% at a concentration of 100 uM; assay type: functional

SMILES	REA [1]	further results
CNC(=O)c1cc(OCCCN(C)C)nn1Cc1ccccc1	0.95	–
Nc1cc(COc2cc(-c3ccccc3)[nH]n2)ccn1	0.53	–
Nc1ncccc1COc1cc(-c2ccccc2)[nH]n1	0.69	–
CN(C)CCCOc1cc(C(=O)NCc2ccccc2)n(Cc2ccccc2)n1	1.22	inhibition at 100 µM (Homo sapiens [2]): 25%
COc1cc(-c2cc(OCCCN(C)C)[nH]n2)cc(OC)c1OC	1.1	IC50 (Homo sapiens [3]): 41.1 µM
CN(C)CCCOc1cc(C(=O)N2CCOCC2)n(Cc2ccccc2)n1	0.84	inhibition at 100 µM (Homo sapiens [2]): 90%
CN(C)CCCOc1nn(CCc2ccccc2)c2ccccc12	0.84	–
CN(C)CCCOc1ccn(Cc2ccccc2)n1	0.73	–
CN(C)CCCOc1cc(-c2ccccc2)n(Cc2ccccc2)n1	1.08	Cmax [4]: 3.1 ng/mL; AUC (Rattus norvegicus [5]): 15.5 ng·h/mL; bioavailability [6]: 2%; IC50 (Homo sapiens [3]): 2.37 µM; EC50 [7]: 0.44 µM
CN(C)CCCOc1[nH]ncc1-c1ccccc1	1.17	IC50 (Homo sapiens [3]): 12 µM
CN(C)CCCOc1nn(CCCN(C)C)c2ccccc12	0.79	–
CN(C)CCCOc1cc(-c2ccncc2)[nH]n1	1.15	inhibition at 100 µM (Homo sapiens [2]): 0%
CN(C)CCCNc1cc(-c2ccccc2)[nH]n1	0.66	–
CN(C)CCCCCOc1nn(Cc2ccccc2)c2ccccc12	0.56	–
CCCN(CCC)C(=O)c1cc(OCCCN(C)C)nn1Cc1ccccc1	1.22	inhibition at 100 µM (Homo sapiens [2]): 35%
CN(C)CCCOc1cc(-c2ccccc2)n(-c2ccccc2)n1	1.28	Cmax [8]: 1.4 ng/mL; AUC (Rattus norvegicus [9]): 3.3 ng·h/mL; bioavailability [10]: < 2%; IC50 (Homo sapiens [3]): 2.84 µM; EC50 [7]: 0.58 µM
CN(C)CCCOc1cc(C(F)(F)F)[nH]n1	1.13	inhibition at 100 µM (Homo sapiens [2]): 8%
CN(C)CCCCc1cc(-c2ccccc2)[nH]n1	0.68	–
CN(C)CCCOc1cc(C(=O)N(C)C)n(Cc2ccccc2)n1	0.93	inhibition at 100 µM (Homo sapiens [2]): 4%
CN(C)CCCOc1nn(-c2ccccc2)c2ccccc12	1.16	Cmax [4]: 3.2 ng/mL; AUC (Rattus norvegicus [5]): 7.9 ng·h/mL; bioavailability [6]: 2%; IC50 (Homo sapiens [3]): 2.46 µM
OCc1ccc(-c2nn(Cc3ccccc3)c3ccccc23)o1	–	EC50 [11]: 4.11 µM

SMILES	REA [1]	further results
CN(C)CCCOc1[nH]nc2ccccc12	–	inhibition at 50 µM (Homo sapiens [12]): 50%; REA [13]: 1.93
CC(=O)n1nc(OCCCN(C)C)c2ccccc21	0.82	–
CN(C)CCCOc1cc(-c2ccccc2)[nH]n1	1.49	inhibition at 100 µM (Homo sapiens [2]): 19%; EC50 [7]: 0.72 µM
CN(C)CCCOc1cc(-c2ccoc2)[nH]n1	1.31	IC50 (Homo sapiens [3]): 99 µM
CN(C)CCCOc1cc(Cc2ccccc2)n[nH]1	1.54	IC50 (Homo sapiens [3]): 49.2 µM; EC50 [7]: 0.165 µM
CN(C)CCCCOc1nn(Cc2ccccc2)c2ccccc12	0.79	IC50 (Homo sapiens [3]): 7.62 µM
COc1ccc(NC(=O)c2cc(OCCCN(C)C)nn2Cc2ccccc2)cc1	1.1	AUC (Rattus norvegicus [9]): 61.1 ng·h/mL; EC50 [7]: 5.49 µM
CN1CCCC(COc2cc(-c3ccccc3)[nH]n2)C1 (centres undefined)	0.61	–
CCN(CC)CCCOc1cc(-c2ccccc2)[nH]n1	0.42	–
CN(C)CCCOc1cc(-c2ccccc2)nn1Cc1ccccc1	0.72	–
NCCCOc1nn(Cc2ccccc2)c2ccccc12	0.48	–
CN(C)CCCOc1nn(Cc2ccccc2)c2ccccc12 [BENZYDAMINE]	1	IC50 (Homo sapiens [3]): 6.67 µM; EC50 [7]: 1.02 µM
CN(C)CCOc1nn(Cc2ccccc2)c2ccccc12	0.33	–
CN(C)CCCOc1nn(S(C)(=O)=O)c2ccccc12	1.07	IC50 (Homo sapiens [3]): 21.6 µM
CC(C)n1nc(OCCCN(C)C)c2ccccc21	0.66	–
CC(COc1nn(Cc2ccccc2)c2ccccc12)CN(C)C (centres undefined)	0.62	IC50 (Homo sapiens [3]): 4.18 µM
CN(C)CCCOc1nn(C(=O)N(C)C)c2ccccc12	0.78	–
CN(C)CCCOc1nn(C(=O)c2ccccc2)c2ccccc12	1.04	IC50 (Homo sapiens [3]): 8.57 µM
c1ccc(-c2cc(OCCCN3CCCC3)n[nH]2)cc1	0.85	–
CN(C)CCCOc1ccn(-c2ccccc2)n1	0.71	inhibition at 100 µM (Homo sapiens [14]): 3%
CN(C)CCCOc1cc(C(=O)O)n(Cc2ccccc2)n1	1.01	–
